Assay results from ChEMBL document CHEMBL3351250, “Modified salicylanilide and 3-phenyl-2H-benzo[e][1,3]oxazine-2,4(3H)-dione derivatives as novel inhibitors of osteoclast differentiation and bone resorption” (J Med Chem, 2014).
Active and inactive are the calls of the source. The calls are words filed in the database; no cut-off is given here.

How the values were obtained:
[1] = Cytotoxicity against mouse RAW264.7 cells assessed as survival rate at 10 uM after 24 hrs by MTT assay; type: cell-based; conditions: read-out: Activity
How it was run: (§1)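 Cells at 1 × 10⁴/well in DMEM + 10% FBS, exposed to compounds for 24 h at 37 °C, 5% CO₂. After PBS washes, MTT (0.5 mg/mL in medium) added for 1 h at 37 °C; formazan dissolved in DMSO, absorbance read at 540 nm. Viability expressed as % of DMSO control; CC₅₀ is the concentration giving 50% loss of mean viability (N = 3).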

[2] = Cytotoxicity against mouse RAW264.7 cells assessed as reduction in survival rate after 24 hrs by MTT assay; type: cell-based; how it was run: as §1
RAW264.7 [3] = experiment: Inhibition of RANKL-induced osteoclastogenesis in mouse RAW264.7 cells assessed as TRAP+ multinucleated cells level at 10 uM incubated for 4 days by TRAP staining assay; type: functional; design: scale not given: the % may be the effect or the level left
How it was run: (§2)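 Cells plated at 1 × 10³ (96-well) or 5 × 10⁴ (48-well) in α-MEM with 10% FBS, 2 mM […], 100 ng/mL recombinant murine RANKL and compound for 4 days; medium changed on day 2. Fixed in acetone/citrate/formaldehyde for 5 min and TRAP-stained. TRAP⁺ cells with >5 nuclei counted by light microscopy, expressed as % of the RANKL-only group.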

RAW264.7 [4] = experiment: Inhibition of RANKL-induced osteoclastogenesis in mouse RAW264.7 cells assessed as TRAP+ multinucleated cells level incubated for 4 days by TRAP staining assay; type: functional, cell-based; conditions: RAW264.7, 96 h
How it was run: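 RAW264.7 cells in α-MEM with 10% FBS, 2 mM […], 100 ng/mL recombinant soluble murine RANKL and a range of compound concentrations for 4 days, with medium changed on day 2. Cells fixed in acetone/citrate/formaldehyde for 5 min and TRAP-stained. Cells with >5 nuclei counted by light microscopy and expressed as % of RANKL-only; IC50 is 50% inhibition.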

RAW264.7 [5] = experiment: Cytotoxicity against mouse RAW264.7 cells assessed as survival rate at 5 and 10 uM after 24 hrs by MTT assay; type: cell-based; conditions: raw264.7, 24 h; how it was run: as §1
RAW264.7 [6] = experiment: Inhibition of RANKL-induced osteoclastogenesis in mouse RAW264.7 cells assessed as TRAP+ multinucleated cells level at 5 uM incubated for 4 days by TRAP staining assay; type: functional; design: scale not given: the % may be the effect or the level left; how it was run: as §2
RAW264.7 [7] = experiment: Inhibition of RANKL-induced osteoclastogenesis in mouse RAW264.7 cells assessed as TRAP+ multinucleated cells level at […] incubated for 4 days by TRAP staining assay; type: functional; design: scale not given: the % may be the effect or the level left
RAW264.7 [8] = experiment: Inhibition of RANKL-induced osteoclastogenesis in mouse RAW264.7 cells assessed as reduction in TRAP activity incubated for 4 days by TRAP staining assay; type: functional, cell-based; conditions: for IC50: RAW264.7, 96 h
How it was run: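 RAW264.7 cells were RANKL-differentiated (100 ng/mL recombinant soluble murine RANKL in α-MEM/10% FBS, compounds at various concentrations, 4 days, medium changed day 2). TRAP activity was read with 2 mg/mL 4-nitrophenyl phosphate in 0.09 M citrate buffer for 15 min at 37 °C, stopped with 0.1 N NaOH. Expressed as % of RANKL-only; IC50 is 50% inhibition.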

RAW264.7 [9] = experiment: Inhibition of RANKL-induced NFATc1 mRNA expression in mouse RAW264.7 cells at 5 to […] pre-treated for 1 hr before RANKL stimulation measured after 24 to 48 hrs by RT-PCR method; type: functional, cell-based
RAW264.7 [10] = experiment: Inhibition of RANKL-induced c-fos mRNA expression in mouse RAW264.7 cells at 5 to […] pre-treated for 1 hr before RANKL stimulation measured after 24 to 48 hrs by RT-PCR method; type: functional, cell-based
RAW264.7 [11] = experiment: Inhibition of RANKL-induced DC-STAMP mRNA expression in mouse RAW264.7 cells at 5 to […] pre-treated for 1 hr before RANKL stimulation measured after 24 to 48 hrs by RT-PCR method; type: functional, cell-based
RAW264.7 [12] = experiment: Inhibition of RANKL-induced TRAP mRNA expression in mouse RAW264.7 cells at 5 to […] pre-treated for 1 hr before RANKL stimulation measured after 24 to 48 hrs by RT-PCR method; type: functional, cell-based
RAW264.7 [13] = experiment: Inhibition of RANKL-induced cathepsin K mRNA expression in mouse RAW264.7 cells at 5 to […] pre-treated for 1 hr before RANKL stimulation measured after 24 to 48 hrs by RT-PCR method; type: functional, cell-based
RAW264.7 [14] = experiment: Inhibition of RANKL-induced MMP9 mRNA expression in mouse RAW264.7 cells at 5 to […] pre-treated for 1 hr before RANKL stimulation measured after 24 to 48 hrs by RT-PCR method; type: functional, cell-based
RAW264.7 [15] = experiment: Inhibition of RANKL-induced NFATc1 protein expression in mouse RAW264.7 cells nuclear extracts at 5 to […] pre-treated for 1 hr before RANKL stimulation measured after 24 hrs by Western blotting method; type: functional, cell-based
RAW264.7 [16] = experiment: Inhibition of RANKL-induced NFkappaB protein expression in mouse RAW264.7 cells nuclear extracts at 5 to […] pre-treated for 1 hr before RANKL stimulation measured after 24 hrs by Western blotting method; type: functional, cell-based
RAW264.7 [17] = experiment: Inhibition of RANKL-induced NFkappaB protein expression in mouse RAW264.7 cells nuclear extracts assessed as NFkappaB level at 5 uM pre-treated for 1 hr before RANKL stimulation measured after 24 hrs by Western blotting method relative to TBP protein; type: functional
How it was run: (§3)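 Cells (1 × 10⁶ per 6 cm plate) attached 24 h in DMEM/10% FBS. Pretreated with compound in α-MEM/10% FBS for 1 h, then RANKL 100 ng/mL for 24 h. Nuclear extracts (18 μg) run on 12% SDS-PAGE and blotted with monoclonal anti-NFATc1 or anti-NF-κB (1:1000, 12 h, 4 °C) plus HRP secondary, ECL detection. Band signal normalized to TATA-box binding protein.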

RAW264.7 [18] = experiment: Inhibition of RANKL-induced NFkappaB protein expression in mouse RAW264.7 cells nuclear extracts assessed as NFkappaB level at […] pre-treated for 1 hr before RANKL stimulation measured after 24 hrs by Western blotting method relative to TBP protein; type: functional
RAW264.7 [19] = experiment: Inhibition of RANKL-induced NFATc1 protein expression in mouse RAW264.7 cells nuclear extracts assessed as NFATc1 level at 5 uM pre-treated for 1 hr before RANKL stimulation measured after 24 hrs by Western blotting method relative to TBP protein; type: functional; how it was run: as §3
RAW264.7 [20] = experiment: Inhibition of RANKL-induced NFATc1 protein expression in mouse RAW264.7 cells nuclear extracts assessed as NFATc1 level at […] pre-treated for 1 hr before RANKL stimulation measured after 24 hrs by Western blotting method relative to TBP protein; type: functional
RAW264.7 [21] = experiment: Inhibition of RANKL-induced bone resorption in mouse RAW264.7 cells incubated for 4 days by toluidine blue staining based pit formation assay; type: functional, cell-based
How it was run: (§4)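 Seeded at 1 × 10⁴/well onto dentine slices in α-MEM/10% FBS with 100 ng/mL RANKL plus compound. Medium with compound renewed every 2 days. On day 4, cells removed with 1 M ammonium hydroxide, slices stained with 0.1% toluidine blue, pits imaged by light microscopy. Resorbed area expressed as fraction of total area; significance versus the RANKL-only group.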

RAW264.7 [22] = experiment: Inhibition of RANKL-induced bone resorption in mouse RAW264.7 cells assessed as reduction in resorbed area at 2.5 to 10 uM incubated for 4 days by toluidine blue staining based pit formation assay; type: functional, cell-based; how it was run: as §4
[23] = Toxicity in mouse MC3T3-E1 cells assessed as effect on osteoblast differentiation by measuring ALP activity at […] incubated for 14 days in presence of beta-glycerol phosphate and ascorbic acid; type: cell-based; conditions: mc3t3-e1, 336 h
[24] = Toxicity in mouse MC3T3-E1 cells assessed as effect on osteoblast differentiation by measuring ECM calcification activity at […] incubated for 14 days in presence of beta-glycerol phosphate and ascorbic acid by Alizarin red S staining method; type: cell-based; conditions: mc3t3-e1, 336 h
RAW264.7 [25] = experiment: Inhibition of RANKL-induced osteoclastogenesis in mouse RAW264.7 cells assessed as TRAP+ multinucleated cells level at 2.5 uM incubated for 4 days by TRAP staining assay; type: functional; design: scale not given: the % may be the effect or the level left; how it was run: as §2

Structure (SMILES): O=c1oc2ccccc2c(=O)n1-c1ccc(Cl)cc1F
- viability at 24 h, 10 µM [1]: 97.9%
- CC50 at 24 h [2]: 26.5 µM
- Activity (RAW264.7 [3]): 19.7%
- IC50 (RAW264.7 [4]): 7.1 µM
- Activity (RAW264.7 [5]): Non-toxic
- Activity (RAW264.7 [6]): 74.6%
- Activity (RAW264.7 [7]): 45.9%
- inhibition (RAW264.7 [8]): Dose-dependent effect
- IC50 (RAW264.7 [8]): 10.6 µM
- inhibition (RAW264.7 [9]): Active
- inhibition (RAW264.7 [10]): Active
- inhibition (RAW264.7 [11]): Active
- inhibition (RAW264.7 [12]): Dose-dependent effect
- inhibition (RAW264.7 [13]): Dose-dependent effect
- inhibition (RAW264.7 [14]): Dose-dependent effect
- inhibition (RAW264.7 [15]): Dose-dependent effect
- inhibition (RAW264.7 [16]): Dose-dependent effect
- fold change (FC) (RAW264.7 [17]): 0.77
- fold change (FC) (RAW264.7 [18]): 0.73
- fold change (FC) (RAW264.7 [19]): 0.99
- fold change (FC) (RAW264.7 [20]): 0.76
- inhibition (RAW264.7 [21]): Dose-dependent effect
- inhibition (RAW264.7 [22]): Active
- Activity [23]: Non-toxic
- Activity [24]: Non-toxic

Structure (SMILES): O=c1oc2ccccc2c(=O)n1-c1ccc(I)cc1F
- viability at 24 h, 10 µM [1]: 91.4%
- CC50 at 24 h [2]: 23.6 µM
- Activity (RAW264.7 [3]): 1.8%
- IC50 (RAW264.7 [4]): 4.9 µM
- Activity (RAW264.7 [5]): Non-toxic
- Activity (RAW264.7 [6]): 49.1%
- Activity (RAW264.7 [7]): 29.1%
- Activity (RAW264.7 [25]): 74.1%
- inhibition (RAW264.7 [8]): Dose-dependent effect
- IC50 (RAW264.7 [8]): 7.3 µM
- inhibition (RAW264.7 [9]): Active
- inhibition (RAW264.7 [10]): Active
- inhibition (RAW264.7 [11]): Active
- inhibition (RAW264.7 [12]): Dose-dependent effect
- inhibition (RAW264.7 [13]): Dose-dependent effect
- inhibition (RAW264.7 [14]): Dose-dependent effect
- inhibition (RAW264.7 [15]): Dose-dependent effect
- inhibition (RAW264.7 [16]): Dose-dependent effect
- fold change (FC) (RAW264.7 [17]): 0.75
- fold change (FC) (RAW264.7 [18]): 0.58
- fold change (FC) (RAW264.7 [19]): 0.76
- fold change (FC) (RAW264.7 [20]): 0.72
- inhibition (RAW264.7 [21]): Dose-dependent effect
- inhibition (RAW264.7 [22]): Active
- Activity [23]: Non-toxic
- Activity [24]: Non-toxic
